In ChEMBL document CHEMBL4765445, “Structure-activity relationship study of novel quinazoline-based 1,6-naphthyridinones as MET inhibitors with potent antitumor efficacy” (Eur J Med Chem, 2020):
pIC50: −log10 of the molar value. Blank lines part the entries; values can stand above or below the compound they belong to.

Key:
[1] = target: T1, Hepatocyte growth factor receptor (Homo sapiens, UniProt P08581); test: Inhibition of recombinant MET kinase domain (unknown origin)
[2] = target: T1, Hepatocyte growth factor receptor; test: Inhibition of MET in human MKN-45 cells assessed as reduction in HGF-mediated autophosphorylation; format: cell-based
[3] = target: Vascular endothelial growth factor receptor 2 (Homo sapiens, UniProt P35968); test: Inhibition of recombinant VEGFR2 kinase domain (unknown origin)
How it was run: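 In vitro kinase assay using purified recombinant VEGFR-2 kinase domain; IC50 determined.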

[4] = Half life in human liver microsomes; format: ADME, Microsome
Homo sapiens = organism: Homo sapiens; test: Selectivity ratio of IC50 for recombinant VEGFR2 (unknown origin) to IC50 for recombinant MET (unknown origin)
How it was run: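 In vitro enzyme assays used purified recombinant MET and VEGFR-2 kinase domains, each tested separately. IC50 values are in nM. The ratio divides the VEGFR-2 enzyme IC50 by the MET enzyme IC50.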

[5] = target: Mast/stem cell growth factor receptor Kit (Homo sapiens, UniProt P10721); test: Inhibition of c-KIT (unknown origin)
[6] = target: T2, Receptor-type tyrosine-protein kinase FLT3 (Homo sapiens, UniProt P36888); test: Inhibition of FLT3 (unknown origin)
T2 sequence (P36888 whole entry): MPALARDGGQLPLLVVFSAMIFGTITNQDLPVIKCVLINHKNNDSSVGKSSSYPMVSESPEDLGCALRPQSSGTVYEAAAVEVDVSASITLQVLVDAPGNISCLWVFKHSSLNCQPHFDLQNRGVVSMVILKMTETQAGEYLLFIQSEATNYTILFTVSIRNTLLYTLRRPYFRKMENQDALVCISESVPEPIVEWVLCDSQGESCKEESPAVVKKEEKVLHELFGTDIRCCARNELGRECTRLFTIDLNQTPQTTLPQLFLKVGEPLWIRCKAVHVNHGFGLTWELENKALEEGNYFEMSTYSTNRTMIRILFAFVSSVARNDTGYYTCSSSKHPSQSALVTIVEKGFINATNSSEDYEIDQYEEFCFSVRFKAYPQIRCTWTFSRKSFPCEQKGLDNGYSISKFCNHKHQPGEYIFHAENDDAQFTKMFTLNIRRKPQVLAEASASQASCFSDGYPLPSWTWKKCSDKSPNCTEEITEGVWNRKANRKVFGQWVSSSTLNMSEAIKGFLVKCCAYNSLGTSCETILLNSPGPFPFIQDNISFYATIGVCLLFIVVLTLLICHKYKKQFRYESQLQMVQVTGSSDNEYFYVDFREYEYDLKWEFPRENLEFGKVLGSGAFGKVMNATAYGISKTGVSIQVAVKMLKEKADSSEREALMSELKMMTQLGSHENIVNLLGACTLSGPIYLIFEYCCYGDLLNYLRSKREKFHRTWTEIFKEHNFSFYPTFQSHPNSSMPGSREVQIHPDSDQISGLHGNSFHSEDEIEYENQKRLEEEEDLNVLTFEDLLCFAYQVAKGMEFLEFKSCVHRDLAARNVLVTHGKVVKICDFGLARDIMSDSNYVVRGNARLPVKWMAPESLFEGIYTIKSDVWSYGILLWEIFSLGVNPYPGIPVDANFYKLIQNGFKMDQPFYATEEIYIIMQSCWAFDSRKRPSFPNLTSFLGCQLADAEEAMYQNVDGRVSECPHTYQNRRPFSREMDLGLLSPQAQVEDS

[7] = target: Platelet-derived growth factor receptor beta (Homo sapiens, UniProt P09619); test: Inhibition of PDGFRbeta (unknown origin)
[8] = Cmax in rat at 10 mg/kg, po; format: ADME, organism-based; set-up: route oral, dose 10 mg/kg; conditions: in vivo
How it was run: (§1)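 Rat pharmacokinetics used 10 mg/kg p.o. and 5 mg/kg i.v. with vehicle 70% PEG400-30% water. Plasma concentration–time curves gave Cmax, Tmax, T1/2, AUC0-∞, CL, Vz and oral bioavailability F. Values are the average of three animals.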

[9] = Tmax in rat at 10 mg/kg, po; format: ADME, organism-based; conditions: in vivo; how it was run: as §1
[10] = Half life in rat at 10 mg/kg, po; format: ADME, organism-based; conditions: in vivo; how it was run: as §1
[11] = AUC (0 to infinity) in rat at 10 mg/kg, po; format: ADME, organism-based; set-up: time infinity, route oral, dose 10 mg/kg; conditions: in vivo
[12] = Clearance in rat at 10 mg/kg, po; format: ADME, organism-based; conditions: in vivo; how it was run: as §1
[13] = Apparent volume of distribution in rat at 10 mg/kg, po; format: ADME, organism-based; conditions: in vivo; how it was run: as §1
[14] = Oral bioavailability in rat at 10 mg/kg; format: ADME, organism-based; conditions: in vivo; how it was run: as §1
[15] = Cmax in rat at 5 mg/kg, iv; format: ADME, organism-based; set-up: route intravenous, dose 5 mg/kg; conditions: in vivo; how it was run: as §1
[16] = Tmax in rat at 5 mg/kg, iv; format: ADME, organism-based; conditions: in vivo; how it was run: as §1
[17] = Half life in rat at 5 mg/kg, iv; format: ADME, organism-based; conditions: in vivo; how it was run: as §1
[18] = AUC (0 to infinity) in rat at 5 mg/kg, iv; format: ADME, organism-based; set-up: time infinity, route intravenous, dose 5 mg/kg; conditions: in vivo
[19] = Clearance in rat at 5 mg/kg, iv; format: ADME, organism-based; conditions: in vivo; how it was run: as §1
[20] = Apparent volume of distribution in rat at 5 mg/kg, iv; format: ADME, organism-based; conditions: in vivo, read-out: Vz; how it was run: as §1
U-87 MG [21] = test: Antitumor activity against human U-87 MG cells xenografted in po dosed nude mouse assessed as tumor growth inhibition administered once daily for 3 weeks; format: functional, U-87MG ATCC
U-87 MG [22] = test: Antitumor activity against human U-87 MG cells xenografted in nude mouse assessed as tumor growth inhibition at 25 mg/kg, po administered once daily for 3 weeks; format: functional, U-87MG ATCC; conditions: 504 h, read-out: TGI
U-87 MG [23] = test: Antitumor activity against human U-87 MG cells xenografted in nude mouse assessed as tumor growth inhibition at 75 mg/kg, po administered once daily for 3 weeks relative to control; format: functional, U-87MG ATCC; conditions: 504 h, read-out: TGI
[24] = Cmax in nude mouse xenografted with human U-87 MG cells at 25 mg/kg, po administered once daily for 3 weeks; format: ADME, organism-based; set-up: route oral, dose 25 mg/kg, time 3 weeks; conditions: in vivo
How it was run: (§2)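 PK/PD sampling was done within the U-87 MG nude-mouse xenograft study. Compound was given p.o. once daily for 21 days in 70% PEG-400/H₂O. Cmax and AUC0-t were measured in plasma.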

[25] = Cmax in nude mouse xenografted with human U-87 MG cells at 75 mg/kg, po administered once daily for 3 weeks; format: ADME, organism-based; set-up: route oral, time 3 weeks, dose 75 mg/kg; conditions: in vivo; how it was run: as §2
[26] = AUC (0 to t) in nude mouse xenografted with human U-87 MG cells at 25 mg/kg, po administered once daily for 3 weeks; format: ADME, organism-based; set-up: time 3 weeks, dose 25 mg/kg; conditions: in vivo
[27] = AUC (0 to t) in nude mouse xenografted with human U-87 MG cells at 75 mg/kg, po administered once daily for 3 weeks; format: ADME, organism-based; set-up: time 3 weeks, dose 75 mg/kg; conditions: in vivo

T1 sequence (P08581 whole entry, the tested form may be a part): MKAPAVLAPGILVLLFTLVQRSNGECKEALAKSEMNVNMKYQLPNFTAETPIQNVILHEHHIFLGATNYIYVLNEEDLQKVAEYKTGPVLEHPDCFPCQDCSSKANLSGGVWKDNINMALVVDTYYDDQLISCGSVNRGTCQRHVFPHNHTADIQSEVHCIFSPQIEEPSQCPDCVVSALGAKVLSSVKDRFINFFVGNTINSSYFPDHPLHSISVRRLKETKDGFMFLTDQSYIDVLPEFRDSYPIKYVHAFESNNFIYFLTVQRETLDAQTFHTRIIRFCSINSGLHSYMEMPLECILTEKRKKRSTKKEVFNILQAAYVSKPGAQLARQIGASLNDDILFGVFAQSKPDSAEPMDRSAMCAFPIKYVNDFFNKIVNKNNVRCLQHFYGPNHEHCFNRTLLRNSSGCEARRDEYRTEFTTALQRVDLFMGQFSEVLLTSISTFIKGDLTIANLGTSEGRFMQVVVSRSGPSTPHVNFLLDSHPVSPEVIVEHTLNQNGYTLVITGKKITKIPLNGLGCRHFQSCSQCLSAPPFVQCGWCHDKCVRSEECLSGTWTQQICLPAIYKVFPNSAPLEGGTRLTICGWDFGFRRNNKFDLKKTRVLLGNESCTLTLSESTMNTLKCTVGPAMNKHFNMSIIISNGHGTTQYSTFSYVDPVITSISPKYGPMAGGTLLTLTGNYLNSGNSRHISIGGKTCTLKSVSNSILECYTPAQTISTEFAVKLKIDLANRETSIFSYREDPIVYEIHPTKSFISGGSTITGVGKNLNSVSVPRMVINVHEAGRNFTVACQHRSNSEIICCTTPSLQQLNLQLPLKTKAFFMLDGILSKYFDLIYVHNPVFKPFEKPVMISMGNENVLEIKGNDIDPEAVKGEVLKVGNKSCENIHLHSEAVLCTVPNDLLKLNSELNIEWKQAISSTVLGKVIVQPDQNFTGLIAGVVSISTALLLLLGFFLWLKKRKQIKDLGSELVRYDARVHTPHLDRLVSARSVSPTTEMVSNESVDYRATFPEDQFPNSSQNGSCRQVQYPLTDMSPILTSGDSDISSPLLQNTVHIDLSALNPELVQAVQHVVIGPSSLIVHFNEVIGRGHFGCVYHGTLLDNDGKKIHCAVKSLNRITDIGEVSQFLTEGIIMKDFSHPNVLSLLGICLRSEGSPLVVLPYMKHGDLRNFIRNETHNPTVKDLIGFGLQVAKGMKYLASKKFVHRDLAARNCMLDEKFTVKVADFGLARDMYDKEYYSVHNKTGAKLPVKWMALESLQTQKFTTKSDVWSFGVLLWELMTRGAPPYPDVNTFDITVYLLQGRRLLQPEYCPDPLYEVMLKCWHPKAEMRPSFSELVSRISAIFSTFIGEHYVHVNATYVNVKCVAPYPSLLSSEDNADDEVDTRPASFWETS
Chain of Vascular endothelial growth factor receptor 2 (P35968 whole entry, the tested form may be a part): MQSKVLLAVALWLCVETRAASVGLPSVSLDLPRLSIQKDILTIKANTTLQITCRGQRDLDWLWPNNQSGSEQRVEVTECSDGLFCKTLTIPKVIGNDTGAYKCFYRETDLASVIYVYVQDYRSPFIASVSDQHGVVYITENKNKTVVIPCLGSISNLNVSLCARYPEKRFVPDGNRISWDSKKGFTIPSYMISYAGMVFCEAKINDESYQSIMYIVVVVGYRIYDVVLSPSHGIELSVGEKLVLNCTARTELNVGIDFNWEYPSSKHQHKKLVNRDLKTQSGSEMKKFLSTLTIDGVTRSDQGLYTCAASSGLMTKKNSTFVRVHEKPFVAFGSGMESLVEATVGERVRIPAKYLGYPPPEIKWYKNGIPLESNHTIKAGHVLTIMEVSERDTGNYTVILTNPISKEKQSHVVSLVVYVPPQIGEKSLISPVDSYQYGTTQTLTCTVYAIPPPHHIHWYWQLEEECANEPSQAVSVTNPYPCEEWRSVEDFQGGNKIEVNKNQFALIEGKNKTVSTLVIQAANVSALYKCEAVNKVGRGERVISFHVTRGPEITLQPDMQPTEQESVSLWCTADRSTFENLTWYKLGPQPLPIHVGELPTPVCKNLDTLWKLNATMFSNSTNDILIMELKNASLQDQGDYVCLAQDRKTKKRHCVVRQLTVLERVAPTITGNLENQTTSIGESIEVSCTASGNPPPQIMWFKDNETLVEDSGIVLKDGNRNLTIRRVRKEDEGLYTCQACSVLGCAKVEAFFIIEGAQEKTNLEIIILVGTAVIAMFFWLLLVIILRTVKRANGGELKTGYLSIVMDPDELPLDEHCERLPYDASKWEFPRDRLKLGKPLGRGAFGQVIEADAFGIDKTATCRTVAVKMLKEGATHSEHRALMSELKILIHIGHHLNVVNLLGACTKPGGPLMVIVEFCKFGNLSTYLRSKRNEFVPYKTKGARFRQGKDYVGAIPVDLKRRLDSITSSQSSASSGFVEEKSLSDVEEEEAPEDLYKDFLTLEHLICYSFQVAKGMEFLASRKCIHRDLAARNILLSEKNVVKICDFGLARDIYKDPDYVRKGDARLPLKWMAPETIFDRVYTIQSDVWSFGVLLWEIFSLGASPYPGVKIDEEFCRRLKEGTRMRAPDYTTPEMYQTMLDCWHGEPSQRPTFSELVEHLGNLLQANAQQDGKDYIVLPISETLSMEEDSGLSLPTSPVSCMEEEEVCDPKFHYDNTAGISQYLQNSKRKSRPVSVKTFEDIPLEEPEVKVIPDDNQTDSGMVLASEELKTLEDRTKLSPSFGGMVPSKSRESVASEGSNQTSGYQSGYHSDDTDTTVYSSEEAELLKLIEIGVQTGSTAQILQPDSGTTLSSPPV
Chain of Mast/stem cell growth factor receptor Kit (P10721 whole entry): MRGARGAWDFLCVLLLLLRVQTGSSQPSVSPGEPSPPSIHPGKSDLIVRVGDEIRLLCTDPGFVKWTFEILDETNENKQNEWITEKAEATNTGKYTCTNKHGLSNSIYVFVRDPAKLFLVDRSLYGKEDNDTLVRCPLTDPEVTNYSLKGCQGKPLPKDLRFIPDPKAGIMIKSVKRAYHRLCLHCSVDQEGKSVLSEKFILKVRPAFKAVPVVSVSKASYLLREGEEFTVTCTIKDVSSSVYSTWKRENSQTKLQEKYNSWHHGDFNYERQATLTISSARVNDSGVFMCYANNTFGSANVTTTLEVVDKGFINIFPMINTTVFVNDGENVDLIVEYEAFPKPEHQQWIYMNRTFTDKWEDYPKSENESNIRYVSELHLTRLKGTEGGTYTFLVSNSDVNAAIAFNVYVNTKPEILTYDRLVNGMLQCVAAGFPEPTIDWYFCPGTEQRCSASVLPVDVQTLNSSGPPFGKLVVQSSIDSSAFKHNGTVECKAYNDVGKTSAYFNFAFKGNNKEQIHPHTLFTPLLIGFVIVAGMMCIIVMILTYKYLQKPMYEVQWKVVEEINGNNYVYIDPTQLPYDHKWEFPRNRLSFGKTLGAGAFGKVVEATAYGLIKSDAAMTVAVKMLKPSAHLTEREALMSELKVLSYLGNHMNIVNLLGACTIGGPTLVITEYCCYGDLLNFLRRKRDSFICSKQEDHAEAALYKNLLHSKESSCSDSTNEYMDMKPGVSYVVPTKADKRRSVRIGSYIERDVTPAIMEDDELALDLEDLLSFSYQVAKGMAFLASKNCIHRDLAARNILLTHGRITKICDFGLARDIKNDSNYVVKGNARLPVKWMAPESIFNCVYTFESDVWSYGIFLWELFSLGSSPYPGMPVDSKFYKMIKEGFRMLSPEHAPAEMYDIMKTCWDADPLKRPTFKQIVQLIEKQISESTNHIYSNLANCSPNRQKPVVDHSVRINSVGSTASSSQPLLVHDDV
Chain of Platelet-derived growth factor receptor beta (P09619 whole entry): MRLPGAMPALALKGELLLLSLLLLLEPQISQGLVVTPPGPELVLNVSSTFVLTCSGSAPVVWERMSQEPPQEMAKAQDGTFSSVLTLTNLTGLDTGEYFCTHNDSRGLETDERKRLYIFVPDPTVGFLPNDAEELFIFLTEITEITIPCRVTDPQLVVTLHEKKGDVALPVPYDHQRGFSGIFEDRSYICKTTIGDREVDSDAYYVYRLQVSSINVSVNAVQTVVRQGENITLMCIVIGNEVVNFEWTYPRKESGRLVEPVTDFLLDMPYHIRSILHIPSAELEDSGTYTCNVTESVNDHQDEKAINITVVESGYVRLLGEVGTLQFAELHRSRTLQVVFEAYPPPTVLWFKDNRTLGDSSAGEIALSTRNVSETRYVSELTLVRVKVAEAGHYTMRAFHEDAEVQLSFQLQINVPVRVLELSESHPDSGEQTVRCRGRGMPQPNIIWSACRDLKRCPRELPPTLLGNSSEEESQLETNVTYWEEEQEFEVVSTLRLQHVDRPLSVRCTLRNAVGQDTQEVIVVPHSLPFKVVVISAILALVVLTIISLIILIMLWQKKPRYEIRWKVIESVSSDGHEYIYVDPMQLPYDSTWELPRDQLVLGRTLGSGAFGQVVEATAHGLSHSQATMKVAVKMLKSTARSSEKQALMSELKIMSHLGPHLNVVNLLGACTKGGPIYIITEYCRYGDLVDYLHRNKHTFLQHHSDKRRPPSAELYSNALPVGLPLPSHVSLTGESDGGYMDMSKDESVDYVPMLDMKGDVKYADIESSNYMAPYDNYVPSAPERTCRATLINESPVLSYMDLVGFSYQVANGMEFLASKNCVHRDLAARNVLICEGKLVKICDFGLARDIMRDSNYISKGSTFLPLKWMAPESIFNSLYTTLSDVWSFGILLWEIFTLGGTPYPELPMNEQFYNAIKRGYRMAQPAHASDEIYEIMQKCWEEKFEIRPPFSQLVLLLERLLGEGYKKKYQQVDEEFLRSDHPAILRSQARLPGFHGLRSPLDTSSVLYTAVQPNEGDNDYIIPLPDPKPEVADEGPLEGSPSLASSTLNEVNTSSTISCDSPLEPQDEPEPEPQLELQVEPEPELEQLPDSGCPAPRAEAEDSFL

Compound: COCCn1cc(-c2ccc(F)cc2)c(=O)c2c(Nc3ccc(Oc4ncnc5cc(OC)c(OC)cc45)c(F)c3)nccc21
- pIC50 [1]: 6.79
- pIC50 [3]: < 5.52

Compound: COc1cc2c(Oc3ccc(Nc4nccc5[nH]cc(-c6ccc(F)cc6)c(=O)c45)cc3F)ncnc2cc1OCC1CCN(C)CC1
- pIC50 [1]: 7.81
- pIC50 [3]: 7.48

Compound: COc1cc2ncnc(Oc3ccc(Nc4nccc5[nH]c(C)c(-c6ccc(F)cc6)c(=O)c45)cc3F)c2cc1OC
- pIC50 [1]: 6.64
- pIC50 [3]: 6.34

Compound: COc1cc2c(Oc3ccc(Nc4nccc5[nH]cc(-c6ccc(F)cc6)c(=O)c45)cc3F)ncnc2cc1OCCO.Cc1ccc(S(=O)(=O)O)cc1
- pIC50 [1]: 7.86
- pIC50 [3]: 7.66
- half-life [4]: 3.85 h

Compound: COc1cc2ncnc(Oc3ccc(Nc4nccc5[nH]cc(-c6ccc(F)cc6)c(=O)c45)cc3F)c2cc1OCCCN1CCCCC1
- pIC50 [1]: 7.81
- pIC50 [3]: 6.68

Compound: COc1cc2c(Oc3ccc(Nc4nccc5[nH]cc(-c6ccc(F)cc6)c(=O)c45)cc3F)ncnc2cc1OCCCN1CCOCC1
- pIC50 [1]: 7.66
- pIC50 [3]: 6.64

Compound: COc1cc2ncnc(Oc3ccc(Nc4nccc5[nH]cc(-c6ccc(F)cc6)c(=O)c45)cc3F)c2cc1OCCCN1CCOCC1
- pIC50 [1]: 7.63
- pIC50 [3]: 6.92

Now those with a higher pIC50 [1], led by results:

- pIC50 [1]: 8.08
- pIC50 [2]: 6.89
- pIC50 [3]: 6.89
Compound: COc1cc2c(Oc3ccc(Nc4nccc5[nH]cc(-c6ccc(F)cc6)c(=O)c45)cc3F)ncnc2cc1OCCCN1CCCC1

- pIC50 [1]: 8.02
- pIC50 [3]: 7.32
- half-life [4]: 0.83 h
Compound: O=c1c(-c2ccc(F)cc2)c[nH]c2ccnc(Nc3ccc(Oc4ncnc5cc6c(cc45)OCCOCCOCCO6)c(F)c3)c12

- pIC50 [1]: 8.15
- pIC50 [2]: 7.08
- pIC50 [3]: < 5.52
- half-life [4]: 4.27 h
- Ratio IC50 (Homo sapiens): > 422
Compound: COc1cc2ncnc(Oc3ccc(Nc4nccc5c4c(=O)c(-c4ccc(F)cc4)cn5C)cc3F)c2cc1OC

- pIC50 [1]: 8.05
- pIC50 [2]: 7.06
- pIC50 [3]: 6.95
- half-life [4]: 10.4 h
- pIC50 [5]: 7.55
- pIC50 [6]: 7.77
- pIC50 [7]: < 5.70
- Cmax [8]: 25100 ng/mL
- Tmax [9]: 3.5 h
- half-life [10]: 12.5 h
- AUC(0-inf) [11]: 427 µg·h/mL
- CL/F [12]: 0.333 mL/min/kg
- Vz [13]: 0.4 L/kg
- bioavailability [14]: 42%
- Cmax [15]: 44000 ng/mL
- Tmax [16]: 1.8 min
- half-life [17]: 14 h
- AUC(0-inf) [18]: 510 µg·h/mL
- clearance [19]: 0.167 mL/min/kg
- Vd [20]: 0.2 L/kg
- Cmax [24]: 12100 ng/mL
- Cmax [25]: 16000 ng/mL
- AUC(0-t) at 504 h [26]: 156 µg·h/mL
- AUC(0-t) at 504 h [27]: 279 µg·h/mL
Compound: COc1cc2ncnc(Oc3ccc(Nc4nccc5[nH]cc(-c6ccc(F)cc6)c(=O)c45)cc3)c2cc1OC
- ED50 (U-87 MG [21]; 504 h): 25 mg/kg
- TGI (U-87 MG [21]; U-87MG ATCC): Dose-dependent effect
- inhibition in vivo at 25 mg/kg (U-87 MG [22]): 51%
- inhibition in vivo at 75 mg/kg (U-87 MG [23]): 81%

- pIC50 [1]: 8.09
- pIC50 [3]: 6.84
Compound: COc1cc2ncnc(Oc3ccc(Nc4nccc5[nH]cc(-c6ccc(F)cc6)c(=O)c45)cc3F)c2cc1OCCCN1CCCC1
